≈ marks a conversion by molar mass, not a printed value.
Assays:
Pseudomonas aeruginosa [1] = experiment: Antibacterial activity against Pseudomonas aeruginosa ATCC 27853 assessed as growth inhibition at 4 mg/disc after 24 hrs by disc diffusion assay; type: functional
Summary of the method: (§1)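 Disc diffusion. Suspension at 0.5 McFarland mixed 1/10 into Mueller Hinton agar. 5 mm sterile filter-paper discs, set in stainless steel cylinders, moistened with compound in chloroform at 4 mg/disc. Plates incubated 24 h at 30 °C; inhibition zone diameter (mm, mean) measured.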

Kocuria rhizophila [2] = experiment: Antibacterial activity against Sarcina luteus ATCC 9341 assessed as growth inhibition at 4 mg/disc after 24 hrs by disc diffusion assay; type: functional, DC2201; summary of the method: as §1
Candida albicans = experiment: Antifungal activity against Candida albicans ATCC 10231 assessed as growth inhibition at 4 mg/disc after 48 hrs by disc diffusion assay; type: functional
Summary of the method: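 Candida albicans suspension at 0.5 McFarland mixed 1/10 into Sabouraud agar. 5 mm filter-paper discs in steel cylinders, loaded with compound in chloroform at 4 mg/disc; nystatin control at 100 µg/disc. Incubated 48 h at 28 °C; inhibition zone diameter (mm) measured.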

Bacillus subtilis [3] = experiment: Antibacterial activity against Bacillus subtilis assessed as growth inhibition at 4 mg/disc after 24 hrs by disc diffusion assay; type: functional; summary of the method: as §1
Staphylococcus aureus [4] = experiment: Antibacterial activity against Staphylococcus aureus ATCC 25923 assessed as growth inhibition at 4 mg/disc after 24 hrs by disc diffusion assay; type: functional; summary of the method: as §1
Escherichia coli [5] = experiment: Antibacterial activity against Escherichia coli ATCC 25922 assessed as growth inhibition at 4 mg/disc after 24 hrs by disc diffusion assay; type: functional; summary of the method: as §1
Kocuria rhizophila [6] = experiment: Antibacterial activity against Sarcina luteus ATCC 9341 assessed as growth inhibition after 24 hrs by broth microdilution assay; type: functional; details: DC2201, 24 h
Summary of the method: (§2)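 Broth microdilution in Mueller Hinton broth. Inoculum adjusted to 0.5 McFarland. Compounds dissolved in 50% DMSO at 250 mg/mL (stock), then two-fold serial dilutions over 250 to 0.12 mg/mL. Further broth plus 5 µL inoculum added per well. Incubated 24 h at 37 °C, screened twice per organism. MIC is the lowest concentration with no visible growth; chloramphenicol MIC expressed in µg/mL.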

Staphylococcus aureus [7] = experiment: Antibacterial activity against Staphylococcus aureus ATCC 25923 assessed as growth inhibition after 24 hrs by broth microdilution assay; type: functional; details: ATCC 25923, 24 h; summary of the method: as §2
Bacillus subtilis [8] = experiment: Antibacterial activity against Bacillus subtilis assessed as growth inhibition after 24 hrs by broth microdilution assay; type: functional; summary of the method: as §2
Pseudomonas aeruginosa [9] = experiment: Antibacterial activity against Pseudomonas aeruginosa ATCC 27853 assessed as growth inhibition at 30 ug/disc after 24 hrs by disc diffusion assay; type: functional; details: ATCC 27853, 24 h, read-out: DIZ
Summary of the method: (§3)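 Chloramphenicol control discs at 30 µg/disc on Mueller Hinton agar seeded 1/10 with 0.5 McFarland suspension. Incubated 24 h at 30 °C; inhibition zone diameter (mm) read.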

Kocuria rhizophila [10] = experiment: Antibacterial activity against Sarcina luteus ATCC 9341 assessed as growth inhibition at 30 ug/disc after 24 hrs by disc diffusion assay; type: functional; details: DC2201, 24 h, read-out: DIZ; summary of the method: as §3
Bacillus subtilis [11] = experiment: Antibacterial activity against Bacillus subtilis assessed as growth inhibition at 30 ug/disc after 24 hrs by disc diffusion assay; type: functional; details: read-out: DIZ; summary of the method: as §3
Staphylococcus aureus [12] = experiment: Antibacterial activity against Staphylococcus aureus ATCC 25923 assessed as growth inhibition at 30 ug/disc after 24 hrs by disc diffusion assay; type: functional; details: ATCC 25923, 24 h, read-out: DIZ
Summary of the method: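 Disc diffusion. A 0.5 McFarland bacterial suspension was mixed 1/10 with Mueller Hinton agar. Sterile 5 mm filter paper discs, set in sterile steel cylinders, were loaded at 30 µg/disc (the reference antibiotic dose; test compounds were 4 mg/disc in chloroform). Plates were incubated 24 h at 30 °C, and the inhibition zone diameter (mm, mean) was measured.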

Escherichia coli [13] = experiment: Antibacterial activity against Escherichia coli ATCC 25922 assessed as growth inhibition at 30 ug/disc after 24 hrs by disc diffusion assay; type: functional; details: ATCC 25922, 24 h, read-out: DIZ; summary of the method: as §3

SMILES	diameter of the inhibition zone (DIZ) (Pseudomonas aeruginosa [1]) [mm]	diameter of the inhibition zone (DIZ) (Kocuria rhizophila [2]) [mm]	diameter of the inhibition zone (DIZ) (Candida albicans) [mm]	diameter of the inhibition zone (DIZ) (Bacillus subtilis [3]) [mm]	diameter of the inhibition zone (DIZ) (Staphylococcus aureus [4]) [mm]	diameter of the inhibition zone (DIZ) (Escherichia coli [5]) [mm]	MIC (Kocuria rhizophila [6]) [µg/mL]	MIC (Staphylococcus aureus [7]) [µg/mL]	MIC (Bacillus subtilis [8]) [µg/mL]	zone of inhibition at 30 µg/disc (Pseudomonas aeruginosa [9]) [mm]	zone of inhibition at 30 µg/disc (Kocuria rhizophila [10]) [mm]	zone of inhibition at 30 µg/disc (Bacillus subtilis [11]) [mm]	zone of inhibition at 30 µg/disc (Staphylococcus aureus [12]) [mm]	zone of inhibition at 30 µg/disc (Escherichia coli [13]) [mm]
CCOC(=O)[C@H]1[C@H](C(F)(F)F)[C@@H]2C=CC=NN2[C@H]1C(=O)c1ccc(F)cc1	21	58	29	38	28	31	–	–	–	–	–	–	–	–
CCOC(=O)c1c(C(F)(F)F)c2cccnn2c1C(=O)c1ccc(F)cc1	16	41	29	31	30	34	–	–	–	–	–	–	–	–
Cc1ccc(C(=O)[C@H]2C[C@H](C(=O)OCC(F)(F)F)[C@@H]3C=CC=NN23)cc1	20	59	30	39	30	28	110 (≈ 300 µM)	3800 (≈ 10400 µM)	180 (≈ 491 µM)	–	–	–	–	–
CCOC(=O)c1c(C(F)(F)F)c2cccnn2c1C(=O)c1ccc(Cl)cc1	18	44	26	38	29	42	–	–	–	–	–	–	–	–
O=C(OCC(F)(F)F)[C@H]1C[C@H](C(=O)c2ccc(F)cc2)N2N=CC=C[C@@H]12	19	55	27	31	28	26	–	–	–	–	–	–	–	–
O=C(N[C@H](CO)[C@H](O)c1ccc([N+](=O)[O-])cc1)C(Cl)Cl [CHLORAMPHENICOL]	–	–	–	–	–	–	0.25 (≈ 0.774 µM)	0.25 (≈ 0.774 µM)	0.25 (≈ 0.774 µM)	19	30	25	25	29
CCOC(=O)[C@H]1[C@H](C(F)(F)F)[C@@H]2C=CC=NN2[C@H]1C(=O)c1ccc(C)cc1	21	61	31	38	29	27	90 (≈ 237 µM)	4200 (≈ 11000 µM)	200 (≈ 526 µM)	–	–	–	–	–
O=C(OCC(F)(F)F)[C@H]1C[C@H](C(=O)c2ccc(Cl)cc2)N2N=CC=C[C@@H]12	20	58	37	33	30	35	–	–	–	–	–	–	–	–
CCOC(=O)c1c(C(F)(F)F)c2cccnn2c1C(=O)c1ccc(C)cc1	19	60	32	36	49	40	100 (≈ 266 µM)	160 (≈ 425 µM)	220 (≈ 585 µM)	–	–	–	–	–
